Experimental data: ChEMBL document CHEMBL1137710, “Synthesis and in vitro antitumor activity of new quinoxaline derivatives” (2009)

What was measured:
Type in all cases: functional
SNB-75 = test: Growth inhibition of human SNB75 cells after 48 hrs by sulforhodamine B assay; conditions: SNB-75, 48 h; for TGI: read-out: pTGI (converted)
How it was run: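 Run in the NCI 60-human-tumour-cell-line panel, tested over a 5-log dose range. Dose–response curves gave three values per cell line, each as a log10 molar concentration: GI50 (50% inhibition of net cell growth), TGI (total inhibition of net growth) and LC50 (50% net cell death). The mean graph midpoint is the arithmetic mean over all lines, with insensitive lines entered at the highest concentration tested.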

EKVX = test: Growth inhibition of human EKVX cells after 48 hrs by sulforhodamine B assay; conditions: for TGI: read-out: pTGI (converted)
How it was run: (§1)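 NCI 60-human-tumor-cell-line panel, with compounds tested over a 5-log dose range. Values are taken from dose-response curves as log10 molar concentrations: GI50 is 50% net growth inhibition, TGI is total growth inhibition, and LC50 is 50% net cell death.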

BT-549 = test: Growth inhibition of human BT549 cells after 48 hrs by sulforhodamine B assay; conditions: BT-549, 48 h; for CC50: read-out: pLC50 (the source's name) (converted); for TGI: read-out: pTGI (converted); how it was run: as §1
MDA-N = test: Growth inhibition of human MDA-N cells after 48 hrs by sulforhodamine B assay; conditions: for CC50: read-out: pLC50 (the source's name) (converted); for TGI: read-out: pTGI (converted)
HCC 2998 = test: Growth inhibition of human HCC2998 cells after 48 hrs by sulforhodamine B assay; conditions: HCC 2998, 48 h; for TGI: read-out: pTGI (converted); how it was run: as §1

Row | Compound | GI50 (SNB-75) | LC50 (SNB-75) | TGI (SNB-75) | GI50 (EKVX) | LC50 (50% net cell kill) (EKVX) | TGI (EKVX) | GI50 (BT-549) | CC50 (BT-549) | TGI (BT-549) | GI50 (MDA-N) | CC50 (MDA-N) | TGI (MDA-N) | GI50 (HCC 2998) | TGI (HCC 2998) | LC50 (50% net cell kill) (HCC 2998)
1 | Nc1cc(N)c2nc(-c3ccccc3)c(Oc3ccc(F)cc3)nc2c1 | 23.4 µM | > 100 µM | 49 µM | 14.8 µM | 77.6 µM | 33.9 µM | 15.1 µM | 81.3 µM | 34.7 µM | – | – | – | – | – | –
2 | COc1cc(CNc2nc3cc(N)cc(N)c3nc2-c2ccccc2)cc(OC)c1 | – | – | – | 2.82 µM | > 100 µM | 8.91 µM | 9.77 µM | > 100 µM | > 100 µM | 2.34 µM | > 100 µM | 5.25 µM | – | – | –
3 | COc1cc(OC)cc(Oc2nc3cc(N)cc(N)c3nc2-c2ccccc2)c1 | 0.126 µM | – | 2.69 µM | 3.8 µM | – | 19.5 µM | 1.48 µM | 38 µM | 6.92 µM | – | – | – | 2.51 µM | 13.8 µM | –
4 | COc1ccc(Oc2nc3cc(N)cc(N)c3nc2-c2ccccc2)cc1 | – | – | – | 24.5 µM | > 100 µM | 63.1 µM | 32.4 µM | > 100 µM | > 100 µM | 35.5 µM | > 100 µM | > 100 µM | – | – | –
5 | Nc1cc(N)c2nc(-c3ccccc3)c(NCc3ccc(Cl)c(Cl)c3)nc2c1 | – | – | – | 11 µM | > 100 µM | 38.9 µM | – | – | – | – | – | – | – | – | –
6 | Nc1cc(N)c2nc(-c3ccccc3)c(Oc3ccc(Cl)c(Cl)c3)nc2c1 | – | – | – | 2.14 µM | 41.7 µM | 8.32 µM | – | – | – | – | – | – | – | – | –
7 | Nc1cc(N)c2nc(-c3ccccc3)c(Sc3ccc(F)cc3)nc2c1 | 20.9 µM | > 100 µM | 47.9 µM | 20.4 µM | 83.2 µM | 41.7 µM | 21.9 µM | 89.1 µM | 43.7 µM | – | – | – | – | – | –
8 | Nc1cc(N)c2nc(-c3ccccc3)c(NCc3ccc(F)cc3)nc2c1 | 2.14 µM | > 100 µM | 5.01 µM | 1.91 µM | 8.71 µM | 4.07 µM | 1.7 µM | 6.31 µM | 3.24 µM | – | – | – | – | – | –
9 | COc1ccc(CNc2nc3cc(N)cc(N)c3nc2-c2ccccc2)cc1OC | 16.2 µM | 97.7 µM | 39.8 µM | 5.89 µM | > 100 µM | 30.2 µM | 13.5 µM | 79.4 µM | 32.4 µM | – | – | – | 22.9 µM | 56.2 µM | > 100 µM
10 | COc1cc(CNc2nc3cc(N)cc(N)c3nc2-c2ccccc2)cc(OC)c1OC | 0.813 µM | > 50.1 µM | 14.5 µM | 1.95 µM | 27.5 µM | 8.32 µM | 3.8 µM | 27.5 µM | 11.2 µM | – | – | – | – | – | –
11 | COc1ccc(CNc2nc3cc(N)cc(N)c3nc2-c2ccccc2)cc1 | – | 72.4 µM | 30.2 µM | 14.8 µM | 53.7 µM | 28.2 µM | 6.46 µM | > 100 µM | 30.9 µM | 14.1 µM | 53.7 µM | 27.5 µM | 21.9 µM | 51.3 µM | > 100 µM
